# Laboratory results as given in PubChem BioAssay AID623952 (Vanderbilt High Throughput Screening Facility, 2012).
# Biological target: G protein-activated inward rectifier potassium channel 2 (Homo sapiens) + G protein-activated inward rectifier potassium channel 1 (Homo sapiens) (UniProt P48051+P48549)
# Experiment: GIRK1/2 activators in cells lacking mGlu8, dose response, minus mGlu8, HEK-293 hGIRK1/2, thallium flux (AID 623952)
# Details: HEK-293 hGIRK1/2, thallium flux FluoZin-2 fluorescence
# Method in brief: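 Assay system: HEK-293 cells with stable human GIRK1/2 channel expression; Incubation: dye loading ~60 min room temperature, compound 4 min pre-stimulus; Read-out basis: Vehicle-corrected F/F0 slope, four-parameter logistic fit; Technique: FluoZin-2 fluorescence thallium flux; Reagent: thallium stimulus plus EC20 glutamate.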
# G protein-activated inward rectifier potassium channel 2 (Homo sapiens) + G protein-activated inward rectifier potassium channel 1 (Homo sapiens), sequence (P48051 whole entry, looked up): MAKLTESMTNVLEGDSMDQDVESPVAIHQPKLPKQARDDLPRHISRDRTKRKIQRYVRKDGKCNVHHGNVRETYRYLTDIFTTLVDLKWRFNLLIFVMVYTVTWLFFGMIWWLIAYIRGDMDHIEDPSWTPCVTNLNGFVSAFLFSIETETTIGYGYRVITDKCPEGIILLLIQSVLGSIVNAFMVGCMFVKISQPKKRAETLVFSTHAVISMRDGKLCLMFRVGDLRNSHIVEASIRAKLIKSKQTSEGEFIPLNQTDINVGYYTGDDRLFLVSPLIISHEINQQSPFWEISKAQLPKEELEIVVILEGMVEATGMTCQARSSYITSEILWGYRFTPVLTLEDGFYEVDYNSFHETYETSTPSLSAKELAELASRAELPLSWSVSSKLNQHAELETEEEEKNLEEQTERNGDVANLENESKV
# G protein-activated inward rectifier potassium channel 2 (Homo sapiens) + G protein-activated inward rectifier potassium channel 1 (Homo sapiens), sequence (P48549 whole entry, looked up): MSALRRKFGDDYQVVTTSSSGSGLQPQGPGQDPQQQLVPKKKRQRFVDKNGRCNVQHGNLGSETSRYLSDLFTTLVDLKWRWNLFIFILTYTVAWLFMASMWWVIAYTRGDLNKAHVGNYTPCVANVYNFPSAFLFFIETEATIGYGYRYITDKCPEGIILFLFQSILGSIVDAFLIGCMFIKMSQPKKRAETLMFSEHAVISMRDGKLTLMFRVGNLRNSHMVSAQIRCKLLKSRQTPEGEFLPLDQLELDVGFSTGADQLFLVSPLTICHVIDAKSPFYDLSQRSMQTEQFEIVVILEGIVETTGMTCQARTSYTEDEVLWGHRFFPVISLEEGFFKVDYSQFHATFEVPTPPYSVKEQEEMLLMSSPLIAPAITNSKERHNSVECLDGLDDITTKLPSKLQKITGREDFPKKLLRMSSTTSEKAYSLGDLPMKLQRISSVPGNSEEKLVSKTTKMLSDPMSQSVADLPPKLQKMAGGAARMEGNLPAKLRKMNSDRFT
row,Compound,EC50
1,Cc1cc(NC(=O)Nc2ccccc2)n(-c2ccccc2)n1,1690 nM
2,CCOc1ccccc1Nc1nnc(Cc2ccccc2Cl)c(=O)[nH]1,250 nM
3,Cc1ccc(NC(=O)Cc2ccccc2Cl)cc1S(=O)(=O)N(C)C,799 nM
4,Cc1ccc(-c2nnn(CC(=O)NC3CC4CCC3C4)n2)cc1 (centres undefined),700 nM
